In the library only some 3.1% were active in any assay of this set; here they are far more common.
KCNK9 block – blocks the human KCNK9 two-pore domain potassium channel; Q9NPC2; HEK293 KCNK9, FluxOR thallium flux fluorescence; active compounds read low; B-score at 10 µM; 310,000 compounds, 1.2% hits;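 active = ratio B-score over 3 SD below the library mean, with starting fluorescence within 5 SD of its mean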;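 note: negative B-score means less thallium flux so channel inhibition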
KCNQ1 pot – human KCNQ1 channel potentiation or activation | B-score at 10 µM | CHO-K1 KCNQ1, thallium flux FluxOR fluorescence; active compounds read high | 310,000 compounds, 0.35% hits | AID 2648 | P51787;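 active = fluorescence ratio B-score, a plate-corrected score, at least three library SD, with initial intensity B-score within 5 SD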
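System: CHO-K1 cells stably expressing KCNQ1 / Medium: assay buffer for compound exposure, DMSO matched across wells / Reagent: thallium- and potassium-containing depolarizing buffer / Compound: one concentration, matched DMSO / Incubation: 20 min compound pretreatment at room temperature / Measured by: kinetic FluxOR fluorescence, 10 s baseline plus 110 s post-stimulus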
KCNQ1 block – human KCNQ1 channel inhibition; P51787; CHO-K1 KCNQ1, FluxOR thallium flux fluorescence; active compounds read high; B-score at 10 µM; 310,000 compounds, 1.3% hits;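 active = compounds whose thallium flux B-score, printed positive for inhibition, exceeds three library SD while starting fluorescence stays within three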;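 note: channel opened by potassium depolarization with thallium stimulus after 20 min compound exposure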
KCNK3 block – human KCNK3 channel inhibition, primary screen | CHO-KCNK3 thallium flux, FluxOR fluorescence; active compounds read low | 340,000 compounds, 0.84% hits | B-score at 10 µM;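 active = B-score under library mean minus 4 SD, starting fluorescence ratio at most library mean plus 5 SD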;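 note: more negative B-score means stronger inhibition of thallium flux through KCNK3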
hERG protect – compounds protecting human hERG from proarrhythmic drug block; Q12809; CHO-hERG, FluxOR thallium flux, dofetilide IC70 present; activation (rescue from dofetilide block), less the hit threshold, % at 10 µM; 310,000 compounds, 0.51% hits;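 active = activation above the mean of controls blocked by dofetilide plus 5 SD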;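 note: thallium influx through hERG after potassium depolarization seen as dye fluorescence rise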
Target sequence (Q12809 whole entry, looked up): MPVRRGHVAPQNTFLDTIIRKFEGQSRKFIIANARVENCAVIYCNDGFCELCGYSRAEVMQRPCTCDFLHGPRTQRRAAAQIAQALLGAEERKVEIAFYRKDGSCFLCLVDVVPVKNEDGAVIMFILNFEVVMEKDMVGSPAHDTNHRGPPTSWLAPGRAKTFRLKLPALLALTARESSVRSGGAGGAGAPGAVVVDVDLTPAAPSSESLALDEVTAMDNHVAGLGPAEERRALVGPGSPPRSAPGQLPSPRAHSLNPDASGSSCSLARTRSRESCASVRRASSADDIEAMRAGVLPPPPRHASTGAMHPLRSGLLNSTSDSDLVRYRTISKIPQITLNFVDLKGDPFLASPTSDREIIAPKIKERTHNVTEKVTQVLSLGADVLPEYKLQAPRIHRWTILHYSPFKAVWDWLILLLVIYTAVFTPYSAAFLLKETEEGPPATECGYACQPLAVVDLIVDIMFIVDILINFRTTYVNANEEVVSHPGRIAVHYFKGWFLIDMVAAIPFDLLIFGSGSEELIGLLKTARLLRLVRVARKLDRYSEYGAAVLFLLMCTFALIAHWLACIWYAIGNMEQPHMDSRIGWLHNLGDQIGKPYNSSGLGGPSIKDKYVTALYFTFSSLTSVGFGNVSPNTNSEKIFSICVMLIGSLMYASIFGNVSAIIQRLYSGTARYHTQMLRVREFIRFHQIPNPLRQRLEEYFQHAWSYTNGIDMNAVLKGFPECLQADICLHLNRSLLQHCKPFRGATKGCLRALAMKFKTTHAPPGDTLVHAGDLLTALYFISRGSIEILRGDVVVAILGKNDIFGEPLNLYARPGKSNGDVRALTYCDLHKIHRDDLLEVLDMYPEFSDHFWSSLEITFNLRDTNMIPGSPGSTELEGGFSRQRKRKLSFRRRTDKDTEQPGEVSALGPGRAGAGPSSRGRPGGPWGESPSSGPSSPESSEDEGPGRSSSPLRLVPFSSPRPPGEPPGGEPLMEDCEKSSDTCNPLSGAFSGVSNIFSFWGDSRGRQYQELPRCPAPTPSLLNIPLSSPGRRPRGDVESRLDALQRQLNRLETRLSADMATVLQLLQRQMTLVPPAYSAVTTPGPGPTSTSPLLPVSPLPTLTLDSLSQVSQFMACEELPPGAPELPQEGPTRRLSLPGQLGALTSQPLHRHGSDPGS
KCNK9 inh conf – confirmation of human KCNK9 potassium channel inhibitors. inhibition, % at 10 µM. AID 492992. shares compounds with KCNK9 block. 4,900 compounds, 43% hits. HEK293 KCNK9 cells, FluxOR thallium flux fluorescence;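 active = thallium signal inhibited by more than 5 SD of the compound-free buffer control wells, on both duplicate plates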;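 note: 0% = assay buffer control wells without compound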
Kir2-1 spec – tests whether KCNK9 modulators also affect mouse Kir2.1; shares compounds with KCNK9 block; Kir2.1 cells, FluxOR thallium flux fluorescence; inhibition, % at 10 µM; 4,900 compounds, 4% hits; AID 492993;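 active = thallium signal drop more than 5 SD beyond the mean of the no-compound control wells, seen in both duplicate plates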;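 note: signal is fluorescence rise after thallium addition divided by baseline fluorescence; plate controls were assay buffer only for no effect and full block by chlorpromazine control for full effect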
KCNK9 uninduced – second check of KCNK9 modulator effects in non-induced HEK293 cells. shares compounds with KCNK9 block. FluxOR thallium flux. inhibition, % at 10 µM. 4,900 compounds, 40% hits. AID 492997;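 active = thallium signal drop beyond 5 SD of the untreated control mean, on both duplicate plates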;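 note: plate controls were buffer only IC0 wells for no effect and SID17386958 at its maximal inhibitory level for full effect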
Active calls of the source: *; i = inactive; · = not tested or not shown.

SMILES	KCNK9 block	KCNQ1 pot	KCNQ1 block	KCNK3 block	hERG protect	KCNK9 inh conf	Kir2-1 spec	KCNK9 uninduced
COc1ccccc1NC(=O)Nc1nn(C)c2cccc(OC)c12	-11*	i	i	i	-11	48%*	i	27%*
COc1nc2ccccc2nc1N1CCN(Cc2ccc3c(c2)OCO3)CC1	i	i	i	i	-14	·	·	·
O=C(/C=C/c1cccc(Cl)c1Cl)OCC(=O)N1CCOCC1	·	·	·	i	·	·	·	·
O=C(c1ccc(S(=O)(=O)c2ccccc2Cl)c([N+](=O)[O-])c1)N1CCCCCC1	i	i	i	i	-7	·	·	·
NNc1nc(C(F)(F)F)nc2ccccc12	i	i	i	i	-4	·	·	·
CC1CCc2c(sc(NC(=O)c3ccc(Cn4cc([N+](=O)[O-])cn4)o3)c2C#N)C1 (stereo not given)	-16*	i	i	i	-10	46%*	i	30%*
CCOC(=O)C(C(=O)Nc1cccc(C)c1)C1CCCCC1 (stereo not given)	i	i	i	i	-6	·	·	·
Cc1c(C#N)c2ccccc2n1C	i	i	i	i	-8	·	·	·
N#Cc1nc(Cc2ccccc2)oc1N1CCC(Cc2ccccc2)CC1	i	i	i	i	-7	i	i	i
COc1cccc(C(=O)OC(C)CN2CCCC2)c1 (stereo not given)	i	i	i	i	-2	·	·	·
CC1Cc2ccccc2N1C(=O)CO/N=C/c1ccccc1OC(F)F (stereo not given)	i	i	i	i	-9	i	i	i
O=C(NNC(=O)C1CCCN(c2ncccn2)C1)c1ccncc1 (stereo not given)	i	i	i	i	-3	·	·	·
CCCn1c(N)c(C(=O)COC(=O)/C=C/c2ccc(OC(F)F)c(OC)c2)c(=O)[nH]c1=O	·	·	·	i	·	·	·	·
Cc1cc(C)n(-c2nc(NCCC(C)C)c3c4c(sc3n2)COC(C)(C)C4)n1	-12*	i	i	i	-13	58%*	i	32%*
CCc1cc(C(c2cccc(OC)c2)N2CCOCC2)c(NC(=O)c2ccccc2)s1 (stereo not given)	i	i	i	i	-14	·	·	·
Cc1nc(NC(=O)CSc2nnc(C3CC3)n2N)c(Cl)cc1Cl	·	·	·	i	·	·	·	·
O=C(N/N=C/c1cn(-c2ccccc2)nc1-c1ccc(F)cc1)c1ccc2c(c1)OCO2	-10*	i	i	i	-24	55%*	i	i
COc1cccc(CC(=O)OCC(=O)NC(C)c2ccc(F)cc2)c1 (stereo not given)	·	·	·	i	·	·	·	·
O=C(N/N=C/c1cccs1)c1cc(-c2cccc3ccccc23)n[nH]1	-13*	i	i	i	-5	54%*	i	32%*
CC1Cc2ccccc2N1C(=O)c1ccc(N2CCCCC2)c([N+](=O)[O-])c1 (stereo not given)	-11*	i	i	i	-13	49%*	i	25%*
O=C(NNc1nc(-c2ccc(Br)cc2)cs1)c1ccco1	i	i	i	i	-6	·	·	·
O=S(=O)(Nc1nc2ccccc2nc1N1CCc2ccccc2C1)c1ccc(Cl)cc1	-12*	i	i	i	-11	46%*	i	i
Cc1nonc1C1CCCN1C(=O)c1cc(COc2ccc(F)cc2F)on1 (stereo not given)	i	i	i	i	-5	·	·	·
COc1cccc(C(=O)Nc2cccc3ccccc23)c1	i	i	i	i	-4	·	·	·
Cc1ccc(C(=O)NCCSCc2ccccc2)cc1[N+](=O)[O-]	i	i	i	i	-3	·	·	·
SMILES	KCNK9 block	KCNQ1 pot	KCNQ1 block	KCNK3 block	hERG protect	KCNK9 inh conf	Kir2-1 spec	KCNK9 uninduced
CC1=CC2=NC(=O)/C(=C\c3cccn3CCOc3ccccc3)C(=N)N2O1	i	i	i	i	-4	·	·	·
CSc1ccccc1OCc1cc(C(=O)N2CCc3c(Cl)cccc3C2)no1	i	i	i	i	-12	i	i	i
Cc1nonc1OCC(C)(COc1nonc1C)NC(=O)c1ccc(Cl)cc1	-9.1*	i	i	i	-10	46%*	i	36%*
O=C(NNC(=S)Nc1ccc(Br)cc1)c1ccccc1Br	i	i	i	i	-16	i	i	i
C=C(C)Cn1c(CCNC(=O)C(C)C)nc2ccccc21	i	i	i	i	-13	i	i	i
COc1ccc(OC)c(Cc2nnc(CCC(=O)NCc3nc4ccccc4s3)o2)c1	i	i	i	i	-7	·	·	·
CC1=NN(c2ccccc2)C(=O)/C1=C\c1ccc(Oc2ccc([N+](=O)[O-])cc2[N+](=O)[O-])cc1	i	i	i	i	0	i	i	i
COC(=O)c1cc(=O)n(CCc2ccccc2F)c(=Nc2ccc(F)c(Cl)c2)s1	-14*	i	i	i	-3	44%*	i	36%*
CCOc1ccccc1NC(=O)c1cccc(NC(=O)C2CCCC2)c1	-13*	i	i	i	-17	58%*	i	i
CC(=O)c1cnn(-c2nc3c(C)cccc3s2)c1C	i	i	i	i	-8	i	i	i
Cc1sc2nc(CN3CCN(c4ccc(O)cc4)CC3)[nH]c(=O)c2c1C	i	i	i	i	-4	·	·	·
COc1ccc(NC(=O)c2cncc(Br)c2)cc1S(=O)(=O)N1CCCCC1	i	i	i	i	-7	·	·	·
O=C(CCNC(=O)c1ccc([N+](=O)[O-])cc1)Nc1ccccc1N1CCCCC1	i	i	i	i	-6	·	·	·
Cc1ccc(-n2ncc3c2CCCC3NC(=O)CSc2ccccn2)cc1C (stereo not given)	i	i	i	i	-15	i	i	i
O=C(Oc1ccccc1)c1cccc2cccc(C(=O)Oc3ccccc3)c12	-9.2*	i	i	i	-8	42%*	i	26%*
COc1ccc(C(c2nnnn2Cc2cccs2)N2CCN(c3ccccc3F)CC2)cc1 (stereo not given)	-12*	i	i	i	-5	28%*	i	38%*
